Results of several laboratories.
Each line is one published result; the experiments were not run side by side. Converted amounts (≈) assume the structure as drawn.

NCCCCCN  activity vs control (Cryptosporidium parvum; parasite growth, imaging; HCT-8; 1 mM, 24 h, intracellular): 96.3%
O=C1NC(=S)S/C1=C\c1ccc(-c2ccc(N(c3ccccc3)c3ccccc3)cc2)cc1  MBC (Streptococcus pneumoniae; microbial killing, broth dilution; ATCC49619): > 1000 µg/mL
O=S(=O)(Oc1cccc2cccnc12)c1ccccc1  IC50 (Klebsiella pneumoniae; microbial growth, broth dilution; ATCC700603): 340 µg/mL
Cc1c(NC(=O)CC2=NC(=O)CS2)c(=O)n(-c2ccccc2)n1C  MBC (Klebsiella pneumoniae; microbial killing, broth dilution): 0.5 µg/mL (≈ 1.45 µM)
O=C1C=C(OCc2cn(-c3ccc([N+](=O)[O-])cc3)nn2)C(=O)c2ccccc21  IC50 (Klebsiella pneumoniae; microbial growth, broth dilution; ATCC700603): 370 µg/mL (≈ 983 µM)
O=C(O)CN1C(=O)/C(=C/c2ccc(-c3ccc(N(c4ccccc4)c4ccccc4)cc3)cc2)NC1=S  MBC (Streptococcus pneumoniae; microbial killing, broth dilution; ATCC49619): 125 µg/mL (≈ 247 µM)
Cc1ccc(-c2nn(-c3ccccc3)cc2C=c2sc(=CC#N)[nH]c2=O)cc1  inhibition zone (Klebsiella pneumoniae; microbial growth, well diffusion; 100000 µg/mL): 16 mm
O=C(O)CN1C(=O)/C(=C/c2ccc(-c3ccc(N(c4ccccc4)c4ccccc4)cc3)c3ccccc23)SC1=S  MBC (Streptococcus pneumoniae; microbial killing, broth dilution; ATCC49619): > 1000 µg/mL
Nc1ncnc2c1ncn2[C@H]1C[C@H](O)[C@@H](COP(=O)(O)O)O1  activity vs control (Cryptosporidium parvum; parasite growth, imaging; HCT-8; 1 mM, 24 h, intracellular): 96.7%
O=C1NC(=S)N/C1=C\c1ccc(-c2ccc(N(c3ccccc3)c3ccccc3)cc2)c2ccccc12  MBC (Streptococcus pneumoniae; microbial killing, broth dilution; ATCC49619): > 1000 µg/mL
O=C(Nc1ccccc1-c1ccc(F)c(F)c1)c1nccnc1C(F)(F)F  EC50 (Alternaria kikuchiana; microbial growth): 0.058 µg/mL
Cc1cccc2[nH]ccc12  EC90 (Cryptosporidium parvum; parasite growth; HCT-8; 24 h, intracellular): 552 µM
O=C1NC(=S)S/C1=C\c1c2ccccc2c(-c2ccc(N(c3ccccc3)c3ccccc3)cc2)c2ccccc12  MBC (Streptococcus pneumoniae; microbial killing, broth dilution; ATCC49619): > 1000 µg/mL
N#CC(=Cc1cn(-c2ccccc2)nc1-c1ccccc1)C1=NC(=O)CS1  MBC (Klebsiella pneumoniae; microbial killing, broth dilution): 0.25 µg/mL (≈ 0.675 µM)
O=C1NC(=S)S/C1=C\c1ccc(-c2ccc(N(c3ccccc3)c3ccccc3)cc2)c2ccccc12  MBC (Streptococcus pneumoniae; microbial killing, broth dilution; ATCC49619): > 1000 µg/mL
Cc1ncc(CO)c(C(=O)O)c1O  activity vs control (Cryptosporidium parvum; parasite growth, imaging; HCT-8; 1 mM, 24 h, intracellular): 105%
CC(C)(NC(=O)c1cc2c(Cl)cc(Cl)cc2[nH]1)c1cn(Cc2cccc(Cl)c2)nn1  inhibition (Cryptosporidium parvum; parasite growth, imaging; HCT-8; 11 µM, 72 h, intracellular): > 60%
c1ccc(-n2cc(COc3cccc4cccnc34)nn2)cc1  IC50 (Klebsiella pneumoniae; microbial growth, broth dilution; ATCC700603): 401 µg/mL (≈ 1330 µM)
CC(C)(NC(=O)c1cc2c(Cl)cc(Cl)cc2[nH]1)c1cn(Cc2ccc(Cl)c(Cl)c2)nn1  inhibition (Cryptosporidium parvum; parasite growth, imaging; HCT-8; 11 µM, 72 h, intracellular): > 60%
O=C(O)CN1C(=O)/C(=C/c2ccc(-c3ccc(N(c4ccccc4)c4ccccc4)cc3)c3ccccc23)NC1=S  MIC (Streptococcus pneumoniae; microbial growth, broth dilution; ATCC49619): > 1000 µg/mL
CCOC(=O)C=c1[nH]c(=O)c(=Cc2cn(-c3ccccc3)nc2-c2ccc(C)cc2)s1  inhibition zone (Klebsiella pneumoniae; microbial growth, well diffusion; 100000 µg/mL): 13 mm
CCCCC[C@H](O)/C=C/[C@H]1[C@H](O)CC(=O)[C@@H]1C/C=C\CCCC(=O)O  activity vs control (Cryptosporidium parvum; parasite growth, imaging; HCT-8; 50 µM, 24 h, intracellular): 88.5%
CCCCS(=O)(=O)Oc1cc(C(C)C)ccc1C  IC50 (Klebsiella pneumoniae; microbial growth, broth dilution; ATCC700603): 95.5 µg/mL (≈ 353 µM)
CC(C)(NC(=O)c1cc2c(Cl)cc(Cl)cc2[nH]1)c1cn(Cc2ccccc2)nn1  inhibition (Cryptosporidium parvum; parasite growth, imaging; HCT-8; 11 µM, 72 h, intracellular): > 60%
O=C1C=C(OCc2cn(-c3ccccc3)nn2)C(=O)c2ccccc21  IC50 (Klebsiella pneumoniae; microbial growth, broth dilution; ATCC700603): 223 µg/mL (≈ 674 µM)
O=C1NC(=S)N/C1=C\c1c2ccccc2c(-c2ccc(N(c3ccccc3)c3ccccc3)cc2)c2ccccc12  MIC (Streptococcus pneumoniae; microbial growth, broth dilution; ATCC49619): > 1000 µg/mL
O=C(O)c1cccnc1  activity vs control (Cryptosporidium parvum; parasite growth, imaging; HCT-8; 1 mM, 24 h, intracellular): 90.3%
NS(=O)(=O)c1ccc(-n2cc(COc3cccc4cccnc34)nn2)cc1  IC50 (Klebsiella pneumoniae; microbial growth, broth dilution; ATCC700603): 866 µg/mL (≈ 2270 µM)
NCCCCN  activity vs control (Cryptosporidium parvum; parasite growth, imaging; HCT-8; 1 mM, 24 h, intracellular): 110%
O=C(O)c1cn(C2CC2)c2cc(N3CCNCC3)c(F)cc2c1=O  IC50 (Klebsiella pneumoniae; microbial growth, broth dilution; ATCC700603): 0.25 µg/mL (≈ 0.754 µM)
Cc1ccc2cc[nH]c2c1  EC50 (Cryptosporidium parvum; parasite growth; HCT-8; 24 h, intracellular): 310 µM
O=S(=O)(Oc1cccc2cccnc12)c1cccs1  IC50 (Klebsiella pneumoniae; microbial growth, broth dilution; ATCC700603): 443 µg/mL (≈ 1520 µM)
Cc1c(CN(C)C(=O)/C=C/c2cnc3c(c2)CC(CCN)C(=O)N3)oc2ccccc12.Cl (stereo not drawn)  MIC (Klebsiella pneumoniae; microbial growth, broth dilution; BAA2342): 16 µg/mL
